Assay results as given in ChEMBL document CHEMBL1140972, “Synthesis and structure-activity relationship of 3-phenylquinoxaline 1,4-di-N-oxide derivatives as antimalarial agents” (Eur J Med Chem, 2008).
pIC50: −log10 of the molar value.

Columns and labels:
[1] = test system: Plasmodium falciparum; experiment: Antimalarial activity after 48 hrs against chloroquine-sensitive Plasmodium falciparum 3D7 by [3H]hypoxanthine uptake; type: functional, organism-based
Summary of the method: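 Asynchronous culture (65-75% rings, 0.5% parasitemia, 2.5% final hematocrit) in RPMI 1640 with 0.5% Albumax II, 0.2% glucose, 0.03% L-glutamine and 5 µM hypoxanthine. Triplicate wells with a 3-fold series of 10.0–0.0412 µg/mL; final DMSO ≤0.01%. 37 °C, 5% CO2: 24 h, then 0.2 µCi/well [3H]hypoxanthine for a further 24 h. Frozen, harvested, scintillation-counted. IC50 from curve fit; mean of 2–3 experiments.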

[2] = test system: Plasmodium falciparum; experiment: Antimalarial activity after 48 hrs against chloroquine-resistant Plasmodium falciparum K1 by [3H]hypoxanthine uptake; type: functional, organism-based
Summary of the method: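 Asynchronous P. falciparum K1 culture (65-75% ring stage, 0.5% parasitemia; chloroquine, pyrimethamine, cycloguanil resistant) at 2.5% hematocrit in RPMI 1640 with 0.5% Albumax II, glucose, L-glutamine, 5 µM hypoxanthine. Triplicate 3-fold dilutions 10.0–0.0412 µg/mL, DMSO ≤0.01% final, 37 °C, 5% CO2. [3H]-hypoxanthine (0.2 µCi/well) added at 24 h, incorporation counted after further 24 h. IC50 by curve fit, 2–3 experiments.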

[3] = test system: KB; experiment: Cytotoxicity against human KB cells after 48 hrs by alamar blue assay; type: cell-based
[4] = Selectivity index, ratio of IC50 for human KB cells to IC50 for chloroquine-resistant Plasmodium falciparum K1; type: toxicity, cell-based; details: read-out: Ratio IC50
Summary of the method: (§1)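 KB IC50 divided by the parasite IC50 (K1 or 3D7). KB cells seeded at 4×10^4 cells/mL in RPMI 1640 with 10% heat-inactivated FCS and grown 24 h. Triplicate dilution series then added for 72 h. AlamarBlue for 2–4 h, fluorescence ex 530/em 585 nm, IC50 by curve fit. Podophyllotoxin as positive control.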

[5] = Resistant index, ratio of IC50 for chloroquine-resistant Plasmodium falciparum K1 to IC50 for chloroquine-sensitive Plasmodium falciparum 3D7; type: functional
Summary of the method: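 IC50 against K1 divided by IC50 against 3D7 (drug-sensitive NF54 clone). Both from [3H]-hypoxanthine incorporation over 48 h: asynchronous cultures at 0.5% parasitemia, 2.5% hematocrit, 3-fold dilutions 10.0–0.0412 µg/mL in triplicate. Label added at 24 h. Means of 2–3 independent experiments.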

[6] = Selectivity index, ratio of IC50 for human KB cells to IC50 for chloroquine-sensitive Plasmodium falciparum 3D7; type: toxicity, cell-based; details: read-out: Ratio IC50; summary of the method: as §1

N#Cc1c(-c2ccc(OC(F)(F)F)cc2)[n+]([O-])c2ccccc2[n+]1[O-]
pIC50 [1]: 5.90 | pIC50 [2]: 6.57 | pIC50 [3]: 5.56 | selectivity ratio [4]: 10.3 | Ratio IC50 [5]: 0.21 | selectivity ratio [6]: 2.17

COc1ccc2c(c1)[n+]([O-])c(C#N)c(-c1ccccc1)[n+]2[O-]
pIC50 [1]: 5.83 | pIC50 [2]: 6.14 | pIC50 [3]: 4.98 | selectivity ratio [4]: 14.5 | Ratio IC50 [5]: 0.49 | selectivity ratio [6]: 7.12
